Results taken from ChEMBL document CHEMBL5058577, “EUbOPEN Chemogenomics Library 2 (Multiplex)” (2022).

Test system: U2OS
Assay: Multiplex assay against U2OS
Format: toxicity, cell-based
Settings: human
Outline: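 Live cells were stained at seeding with Hoechst33342, BioTracker Green Microtubule Cytoskeleton Dye, MitoTracker Red and Annexin V Alexa Fluor 680. Following compound addition, they were imaged on a CQ1 microscope at 37°C and 5% CO2 and gated by CellPathfinder machine learning into Hoechst high-intensity objects or normal cells, with normal cells split into healthy, pyknosed or fragmented nuclei and pyknosed cells into mitotic or apoptotic. Tubulin, mitochondrial-mass and membrane-permeability phenotypes are per cents of healthy-nucleus cells.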

[1] = 12 h, 1 µM, compound concentration 1 uM, replicate 1
[2] = 12 h, 1 µM, compound concentration 1 uM, replicate 2
[3] = 12 h, 10 µM, compound concentration 10 uM, replicate 1
[4] = 12 h, 10 µM, compound concentration 10 uM, replicate 2
[5] = 24 h, 1 µM, compound concentration 1 uM, replicate 1
[6] = 24 h, 1 µM, compound concentration 1 uM, replicate 2
[7] = 24 h, 10 µM, compound concentration 10 uM, replicate 1
[8] = 24 h, 10 µM, compound concentration 10 uM, replicate 2
[9] = 48 h, 1 µM, compound concentration 1 uM, replicate 1
[10] = 48 h, 1 µM, compound concentration 1 uM, replicate 2
[11] = 48 h, 10 µM, compound concentration 10 uM, replicate 1
[12] = 48 h, 10 µM, compound concentration 10 uM, replicate 2

## O=C1[C@H](Cc2ccc(O)cc2)N2C(=O)CCN(C(=O)NCc3ccccc3)[C@H]2CN1Cc1cccc2ccccc12
[1]
  Population Apoptotic (%): 91%
  Population Fragmented Nuclei (%): 13%
  Population Healthy Nuclei (%): 74%
  Population Hoechst High Intensity Objects (%): 4%
  Population Membrane Permeable-Phenotype (%): 4%
  Population Mitochondria Different-Phenotype (%): 1%
  Population Mitotic Cells (%): 8%
  Population Normal (%): 96%
  Population Pyknosed Nuclei (%): 12%
  Population Tubulin-Different-Phenotype (%): 1%
  Total Cell Count: 200
[2]
  Population Apoptotic (%): 84%
  Population Fragmented Nuclei (%): 21%
  Population Healthy Nuclei (%): 66%
  Population Hoechst High Intensity Objects (%): 0%
  Population Membrane Permeable-Phenotype (%): 5%
  Population Mitochondria Different-Phenotype (%): 8%
  Population Mitotic Cells (%): 15%
  Population Normal (%): 99%
  Population Pyknosed Nuclei (%): 11%
  Population Tubulin-Different-Phenotype (%): 4%
  Total Cell Count: 113
[3]
  Population Apoptotic (%): 60%
  Population Fragmented Nuclei (%): 32%
  Population Healthy Nuclei (%): 50%
  Population Hoechst High Intensity Objects (%): 3%
  Population Membrane Permeable-Phenotype (%): 55%
  Population Mitochondria Different-Phenotype (%): 35%
  Population Mitotic Cells (%): 40%
  Population Normal (%): 96%
  Population Pyknosed Nuclei (%): 17%
  Population Tubulin-Different-Phenotype (%): 55%
  Total Cell Count: 207
[4]
  Population Apoptotic (%): 72%
  Population Fragmented Nuclei (%): 19%
  Population Healthy Nuclei (%): 67%
  Population Hoechst High Intensity Objects (%): 6%
  Population Membrane Permeable-Phenotype (%): 38%
  Population Mitochondria Different-Phenotype (%): 47%
  Population Mitotic Cells (%): 27%
  Population Normal (%): 93%
  Population Pyknosed Nuclei (%): 13%
  Population Tubulin-Different-Phenotype (%): 43%
  Total Cell Count: 88
[5]
  Population Apoptotic (%): 80%
  Population Fragmented Nuclei (%): 13%
  Population Healthy Nuclei (%): 73%
  Population Hoechst High Intensity Objects (%): 2%
  Population Membrane Permeable-Phenotype (%): 4%
  Population Mitochondria Different-Phenotype (%): 1%
  Population Mitotic Cells (%): 19%
  Population Normal (%): 97%
  Population Pyknosed Nuclei (%): 13%
  Population Tubulin-Different-Phenotype (%): 2%
  Total Cell Count: 242
[6]
  Population Apoptotic (%): 88%
  Population Fragmented Nuclei (%): 14%
  Population Healthy Nuclei (%): 71%
  Population Hoechst High Intensity Objects (%): 1%
  Population Membrane Permeable-Phenotype (%): 7%
  Population Mitochondria Different-Phenotype (%): 5%
  Population Mitotic Cells (%): 11%
  Population Normal (%): 98%
  Population Pyknosed Nuclei (%): 14%
  Population Tubulin-Different-Phenotype (%): 4%
  Total Cell Count: 127
[7]
  Population Apoptotic (%): 65%
  Population Fragmented Nuclei (%): 34%
  Population Healthy Nuclei (%): 42%
  Population Hoechst High Intensity Objects (%): 3%
  Population Membrane Permeable-Phenotype (%): 25%
  Population Mitochondria Different-Phenotype (%): 23%
  Population Mitotic Cells (%): 34%
  Population Normal (%): 96%
  Population Pyknosed Nuclei (%): 22%
  Population Tubulin-Different-Phenotype (%): 25%
  Total Cell Count: 214
[8]
  Population Apoptotic (%): 85%
  Population Fragmented Nuclei (%): 29%
  Population Healthy Nuclei (%): 54%
  Population Hoechst High Intensity Objects (%): 5%
  Population Membrane Permeable-Phenotype (%): 36%
  Population Mitochondria Different-Phenotype (%): 38%
  Population Mitotic Cells (%): 14%
  Population Normal (%): 94%
  Population Pyknosed Nuclei (%): 16%
  Population Tubulin-Different-Phenotype (%): 42%
  Total Cell Count: 91
[9]
  Population Apoptotic (%): 81%
  Population Fragmented Nuclei (%): 15%
  Population Healthy Nuclei (%): 73%
  Population Hoechst High Intensity Objects (%): 3%
  Population Membrane Permeable-Phenotype (%): 2%
  Population Mitochondria Different-Phenotype (%): 2%
  Population Mitotic Cells (%): 18%
  Population Normal (%): 96%
  Population Pyknosed Nuclei (%): 11%
  Population Tubulin-Different-Phenotype (%): 3%
  Total Cell Count: 326
[10]
  Population Apoptotic (%): 95%
  Population Fragmented Nuclei (%): 16%
  Population Healthy Nuclei (%): 67%
  Population Hoechst High Intensity Objects (%): 5%
  Population Membrane Permeable-Phenotype (%): 3%
  Population Mitochondria Different-Phenotype (%): 0%
  Population Mitotic Cells (%): 4%
  Population Normal (%): 94%
  Population Pyknosed Nuclei (%): 15%
  Population Tubulin-Different-Phenotype (%): 5%
  Total Cell Count: 168
[11]
  Population Apoptotic (%): 82%
  Population Fragmented Nuclei (%): 37%
  Population Healthy Nuclei (%): 43%
  Population Hoechst High Intensity Objects (%): 5%
  Population Membrane Permeable-Phenotype (%): 28%
  Population Mitochondria Different-Phenotype (%): 16%
  Population Mitotic Cells (%): 17%
  Population Normal (%): 94%
  Population Pyknosed Nuclei (%): 19%
  Population Tubulin-Different-Phenotype (%): 19%
  Total Cell Count: 252
[12]
  Population Apoptotic (%): 81%
  Population Fragmented Nuclei (%): 33%
  Population Healthy Nuclei (%): 46%
  Population Hoechst High Intensity Objects (%): 4%
  Population Membrane Permeable-Phenotype (%): 22%
  Population Mitochondria Different-Phenotype (%): 20%
  Population Mitotic Cells (%): 18%
  Population Normal (%): 95%
  Population Pyknosed Nuclei (%): 20%
  Population Tubulin-Different-Phenotype (%): 18%
  Total Cell Count: 111
